We go through 20 compounds from ChEMBL document CHEMBL2311438, “Synthesis and biological evaluation of 4-hydroxy-4-(4-methoxyphenyl)-substituted proline and pyrrolidin-2-ylacetic acid derivatives as GABA uptake inhibitors” (Bioorg Med Chem, 2013).

The species entered for one test is Sus scrofa. The test can be described thus: Inhibition of GAT3-mediated [3H]GABA uptake in porcine brain stem membrane fraction 2C assessed as remaining GABA uptake activity preincubated at 100 uM for 10 mins by scintillation counting. It counts as cell membranes. In short, it runs like this: (§1)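 Preliminary single-concentration screen giving percent remaining GABA uptake. Membranes were preincubated with compound for 10 min at 37 °C in Tris-HCl pH 7.2 saline with glucose. Then 50 nM [³H]GABA plus unlabelled GABA was added for 4 min at 37 °C. Filtration harvest onto NaCl-presoaked glass-fibre filters, saline washes, liquid scintillation counting. IC50 pursued only when uptake fell below 50%.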
With `COc1ccc([C@@]2(O)CN[C@H](C(=O)O)C2)cc1`, the Activity was > 50%.

Regarding `COc1ccc([C@@]2(O)CN[C@H](CC(=O)O)C2)cc1`, the Activity is > 50%.

Regarding `COc1ccc([C@@]2(O)C[C@H](CC(=O)O)N(CCC=C(c3sccc3C)c3sccc3C)C2)cc1`, the Activity is > 50%.

Regarding `COc1ccc([C@]2(O)CN[C@@H](CC(=O)O)C2)cc1`, the Activity is > 50%.

On to `COc1ccc([C@]2(O)C[C@H](CC(=O)O)N(CCC=C(c3sccc3C)c3sccc3C)C2)cc1`, for which the Activity is > 50%.

With `COc1ccc([C@]2(O)CN[C@@H](C(=O)O)C2)cc1`, the Activity is > 50%.

A further test is filed under the species Sus scrofa. The test can be described thus: Inhibition of GAT1-mediated [3H]GABA uptake in porcine frontal cortex membrane fraction 2B assessed as remaining GABA uptake activity preincubated at 100 uM for 10 mins by scintillation counting. It counts as cell membranes. Put shortly:
as §1
As to `COc1ccc([C@@]2(O)C[C@@H](CC(=O)O)N(CCC=C(c3sccc3C)c3sccc3C)C2)cc1`, the Activity is > 50%.

On to `COc1ccc([C@@]2(O)CN[C@H](C(=O)O)C2)cc1`, for which the Activity is > 50%.

With `COc1ccc([C@@]2(O)CN[C@H](CC(=O)O)C2)cc1`, the Activity was > 50%.

On to `COc1ccc([C@]2(O)C[C@@H](CC(=O)O)N(CCC=C(c3sccc3C)c3sccc3C)C2)cc1`, for which the Activity was > 50%.

On to `COc1ccc([C@]2(O)CN[C@@H](CC(=O)O)C2)cc1`, for which the Activity is > 50%.

Regarding `COc1ccc([C@]2(O)C[C@H](CC(=O)O)N(CCC=C(c3sccc3C)c3sccc3C)C2)cc1`, the Activity was > 50%.

With `COc1ccc([C@]2(O)CN[C@@H](C(=O)O)C2)cc1`, the Activity was > 50%.

Tested on in the next test: not listed separately
The test can be described thus: Inhibition of GAT3-mediated [3H]GABA uptake in calf brain stem membrane fraction 2C compound preincubated for 10 mins by scintillation counting. The class given is cell membranes, Bos taurus. In short, it runs like this:
(§2)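 50 nM [³H]GABA plus unlabelled GABA added, then 4 min at 37 °C. Stopped by filtration through glass-fibre filters presoaked in 0.9% NaCl, washed, scintillation counted. Triplicate; IC50 as mean ± SEM.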
As for `COc1ccc([C@]2(O)C[C@H](C(=O)O)N(CCC=C(c3ccccc3)c3ccccc3)C2)cc1`, the 50% inhibitory concentration (IC50) (in general, the midpoint of a concentration-inhibition curve) was > 100 µM.

Consider `COc1ccc([C@@]2(O)C[C@H](C(=O)O)N(CCC=C(c3ccccc3)c3ccccc3)C2)cc1`, for which the IC50 is > 100 µM.

The species named for a further test is Bos taurus. The test can be described thus: Inhibition of GAT3-mediated [3H]GABA uptake in bovine brain stem membrane fraction 2C assessed as remaining GABA uptake activity preincubated at 100 uM for 10 mins by scintillation counting. It counts as cell membranes. In short, it runs like this:
as §1
`COc1ccc([C@@]2(O)C[C@@H](C(=O)O)N(CCC=C(c3ccccc3)c3ccccc3)C2)cc1`: the Activity is > 50%.

Take `COc1ccc(C(OCCN2C[C@](O)(c3ccc(OC)cc3)C[C@@H]2C(=O)O)(c2ccc(OC)cc2)c2ccc(OC)cc2)cc1`: the Activity is > 50%.

The species entered for another test is Bos taurus. The test can be described thus: Inhibition of GAT1-mediated [3H]GABA uptake in bovine frontal cortex membrane fraction 2B assessed as remaining GABA uptake activity preincubated at 100 uM for 10 mins by scintillation counting. It counts as cell membranes. In short, it runs like this: as §1
For the compound `COc1ccc([C@]2(O)C[C@@H](C(=O)O)N(CCC=C(c3ccccc3)c3ccccc3)C2)cc1`, the Activity is > 50%.

With `COc1ccc([C@@]2(O)C[C@@H](C(=O)O)N(CCC=C(c3ccccc3)c3ccccc3)C2)cc1`, the Activity was > 50%.

The species entered for the next test is Bos taurus. The test can be described thus: Inhibition of GAT3-mediated [3H]GABA uptake in calf brain stem membrane fraction 2C assessed as remaining GABA uptake activity preincubated at 100 uM for 10 mins by scintillation counting. It counts as cell membranes. Put shortly: as §1
Regarding `COc1ccc([C@]2(O)C[C@H](C(=O)O)N(CCC=C(c3ccccc3)c3ccccc3)C2)cc1`, the Activity is > 50%.

Turning to `COc1ccc([C@@]2(O)C[C@H](C(=O)O)N(CCC=C(c3ccccc3)c3ccccc3)C2)cc1`, the Activity was > 50%.

Another test is filed under the species Bos taurus. The test can be described thus: Inhibition of GAT1-mediated [3H]GABA uptake in calf frontal cortex membrane fraction 2B assessed as remaining GABA uptake activity preincubated at 100 uM for 10 mins by scintillation counting. The class given is cell membranes. Put shortly:
as §1
Take `COc1ccc([C@]2(O)C[C@H](C(=O)O)N(CCC=C(c3ccccc3)c3ccccc3)C2)cc1`: the Activity is > 50%.

With `COc1ccc([C@@]2(O)C[C@H](C(=O)O)N(CCC=C(c3ccccc3)c3ccccc3)C2)cc1`, the Activity is > 50%.

Tested on in the next test: not listed separately
The test can be described thus: Inhibition of GAT1-mediated [3H]GABA uptake in bovine frontal cortex membrane fraction 2B compound preincubated for 10 mins by scintillation counting. It counts as cell membranes, Bos taurus. In short, it runs like this:
as §2
In turn, `COc1ccc(C(OCCN2C[C@@](O)(c3ccc(OC)cc3)C[C@H]2C(=O)O)(c2ccc(OC)cc2)c2ccc(OC)cc2)cc1` had a half-inhibitory concentration (IC50) of 68.1 µM.

Consider `COc1ccc([C@]2(O)C[C@@H](C(=O)O)N(CCC=C(c3ccccc3)c3ccccc3)C2)cc1`, for which the IC50 is > 100 µM.

`COc1ccc(C(OCCN2C[C@](O)(c3ccc(OC)cc3)C[C@H]2C(=O)O)(c2ccc(OC)cc2)c2ccc(OC)cc2)cc1` had an IC50 of 45.1 µM.

For `COc1ccc([C@@]2(O)C[C@@H](C(=O)O)N(CCC=C(c3ccccc3)c3ccccc3)C2)cc1`, the IC50 is > 100 µM.

Tested on in the next test: not listed separately
The test can be described thus: Inhibition of GAT3-mediated [3H]GABA uptake in porcine brain stem membrane fraction 2C compound preincubated for 10 mins by scintillation counting. It counts as cell membranes, Sus scrofa. In short, it runs like this:
as §2
Regarding `COc1ccc([C@@]2(O)C[C@@H](CC(=O)O)N(CCC=C(c3sccc3C)c3sccc3C)C2)cc1`, inhibition was half-maximal at 122 µM (IC50).

Take `COc1ccc([C@@]2(O)CN[C@H](C(=O)O)C2)cc1`: the IC50 was > 100 µM.

Turning to `COc1ccc([C@@]2(O)CN[C@H](CC(=O)O)C2)cc1`, the IC50 was > 100 µM.

Compound `COc1ccc(C(OCCN2C[C@](O)(c3ccc(OC)cc3)C[C@@H]2CC(=O)O)(c2ccc(OC)cc2)c2ccc(OC)cc2)cc1` yielded an IC50 of 65.4 µM.

As to `COc1ccc(C(OCCN2C[C@@](O)(c3ccc(OC)cc3)C[C@@H]2C(=O)O)(c2ccc(OC)cc2)c2ccc(OC)cc2)cc1`, the IC50 was found to be 38 µM.

`COc1ccc([C@]2(O)C[C@@H](CC(=O)O)N(CCC=C(c3sccc3C)c3sccc3C)C2)cc1` returned an IC50 of 124 µM.

With `COc1ccc([C@@]2(O)C[C@H](CC(=O)O)N(CCC=C(c3sccc3C)c3sccc3C)C2)cc1`, the IC50 was > 100 µM.

For the compound `COc1ccc([C@]2(O)CN[C@@H](CC(=O)O)C2)cc1`, the IC50 was > 100 µM.

In the case of `COc1ccc(C(OCCN2C[C@@](O)(c3ccc(OC)cc3)C[C@H]2CC(=O)O)(c2ccc(OC)cc2)c2ccc(OC)cc2)cc1`, the IC50 stood at 78.9 µM. In other words, the double-digit micromolar range.

Take `COc1ccc(C(OCCN2C[C@](O)(c3ccc(OC)cc3)C[C@H]2CC(=O)O)(c2ccc(OC)cc2)c2ccc(OC)cc2)cc1`: the IC50 worked out at 66.7 µM.

Compound `COc1ccc(C(OCCN2C[C@@](O)(c3ccc(OC)cc3)C[C@@H]2CC(=O)O)(c2ccc(OC)cc2)c2ccc(OC)cc2)cc1` came in with an IC50 of 66.1 µM.

For `COc1ccc([C@]2(O)C[C@H](CC(=O)O)N(CCC=C(c3sccc3C)c3sccc3C)C2)cc1`, the IC50 is > 100 µM.

For the compound `COc1ccc([C@]2(O)CN[C@@H](C(=O)O)C2)cc1`, the IC50 was > 100 µM.

Tested on in another test: not listed separately
The test can be described thus: Inhibition of GAT1-mediated [3H]GABA uptake in calf frontal cortex membrane fraction 2B compound preincubated for 10 mins by scintillation counting. The class given is cell membranes, Bos taurus. Put shortly: as §2
In the case of `COc1ccc([C@]2(O)C[C@H](C(=O)O)N(CCC=C(c3ccccc3)c3ccccc3)C2)cc1`, the IC50 was > 100 µM.

For the compound `COc1ccc([C@@]2(O)C[C@H](C(=O)O)N(CCC=C(c3ccccc3)c3ccccc3)C2)cc1`, the IC50 is > 100 µM.

Tested on in the next test: not listed separately
The test can be described thus: Inhibition of GAT1-mediated [3H]GABA uptake in porcine frontal cortex membrane fraction 2B compound preincubated for 10 mins by scintillation counting. The class given is cell membranes, Sus scrofa. Put shortly: as §2
On to `COc1ccc([C@@]2(O)C[C@@H](CC(=O)O)N(CCC=C(c3sccc3C)c3sccc3C)C2)cc1`, for which the IC50 was > 100 µM.

With `COc1ccc([C@@]2(O)CN[C@H](C(=O)O)C2)cc1`, the 50% inhibitory concentration (IC50) is > 100 µM.

Consider `COc1ccc([C@@]2(O)CN[C@H](CC(=O)O)C2)cc1`, for which the IC50 is > 100 µM.

As for `COc1ccc(C(OCCN2C[C@](O)(c3ccc(OC)cc3)C[C@@H]2CC(=O)O)(c2ccc(OC)cc2)c2ccc(OC)cc2)cc1`, the IC50 was found to be 64.5 µM.

`COc1ccc(C(OCCN2C[C@@](O)(c3ccc(OC)cc3)C[C@@H]2C(=O)O)(c2ccc(OC)cc2)c2ccc(OC)cc2)cc1`: the IC50 came out at 56 µM.

Consider `COc1ccc([C@]2(O)C[C@@H](CC(=O)O)N(CCC=C(c3sccc3C)c3sccc3C)C2)cc1`, for which the IC50 was > 100 µM.

`COc1ccc(C(OCCN2C[C@](O)(c3ccc(OC)cc3)C[C@@H]2C(=O)O)(c2ccc(OC)cc2)c2ccc(OC)cc2)cc1` showed a concentration for half-maximal inhibition (IC50) of 71 µM.

`COc1ccc([C@@]2(O)C[C@H](CC(=O)O)N(CCC=C(c3sccc3C)c3sccc3C)C2)cc1`: the IC50 was found to be 114 µM.

On to `COc1ccc([C@]2(O)CN[C@@H](CC(=O)O)C2)cc1`, for which the IC50 is > 100 µM.

The compound `COc1ccc(C(OCCN2C[C@@](O)(c3ccc(OC)cc3)C[C@H]2CC(=O)O)(c2ccc(OC)cc2)c2ccc(OC)cc2)cc1` showed an IC50 of 75.2 µM.

`COc1ccc(C(OCCN2C[C@](O)(c3ccc(OC)cc3)C[C@H]2CC(=O)O)(c2ccc(OC)cc2)c2ccc(OC)cc2)cc1` returned an IC50 of 48.4 µM. Against the preceding compound, the IC50 is about 1.6-fold lower.

In the case of `COc1ccc(C(OCCN2C[C@@](O)(c3ccc(OC)cc3)C[C@@H]2CC(=O)O)(c2ccc(OC)cc2)c2ccc(OC)cc2)cc1`, the IC50 came out at 59.2 µM.

In the case of `COc1ccc([C@]2(O)C[C@H](CC(=O)O)N(CCC=C(c3sccc3C)c3sccc3C)C2)cc1`, the IC50 was > 100 µM.

Regarding `COc1ccc([C@]2(O)CN[C@@H](C(=O)O)C2)cc1`, the IC50 was > 100 µM.

Tested on in another test: not listed separately
The test can be described thus: Inhibition of GAT3-mediated [3H]GABA uptake in bovine brain stem membrane fraction 2C compound preincubated for 10 mins by scintillation counting. It counts as cell membranes, Bos taurus. In short, it runs like this:
as §2
The compound `COc1ccc(C(OCCN2C[C@@](O)(c3ccc(OC)cc3)C[C@H]2C(=O)O)(c2ccc(OC)cc2)c2ccc(OC)cc2)cc1` yielded an IC50 of 63.3 µM.

Regarding `COc1ccc([C@]2(O)C[C@@H](C(=O)O)N(CCC=C(c3ccccc3)c3ccccc3)C2)cc1`, the IC50 came out at 237 µM. Compared with the last compound, the IC50 is about 3.7-fold higher.

For the compound `COc1ccc(C(OCCN2C[C@](O)(c3ccc(OC)cc3)C[C@H]2C(=O)O)(c2ccc(OC)cc2)c2ccc(OC)cc2)cc1`, half-maximal inhibition (IC50) required 29.7 µM. Compared with the last compound, the IC50 is about 8-fold lower.

For the compound `COc1ccc([C@@]2(O)C[C@@H](C(=O)O)N(CCC=C(c3ccccc3)c3ccccc3)C2)cc1`, the IC50 is > 100 µM.

As for `COc1ccc(C(OCCN2C[C@](O)(c3ccc(OC)cc3)C[C@@H]2C(=O)O)(c2ccc(OC)cc2)c2ccc(OC)cc2)cc1`, the IC50 was > 100 µM.
